# Screening results from PubChem.
# PAX8 inh HTS = inhibitors of PAX8-driven TPO luciferase reporter, primary screen, RMG-I cells, single concentration | SteadyGlo, 24 h | inhibition, % at 12.6 µM | actives 1.2% (n = 360,000);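 active = mean replicate inhibition at least 60% with every replicate also reaching 60%; inconclusive = only one of the two criteria is met; inactive = mean below 60% and not all replicates reaching 60%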;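 also: luciferase light reporting Pax8 driven TPO promoter activity; plate controls were median of neutral control wells for no effect and mitoxantrone controls for full effect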
# EWS-Fli inh = EWS/Fli-driven NR0B1 reporter inhibitors, primary screen, A673 cells, NR0B1 luciferase, luminescence, MLPCN library | viability-normalised | inhibition, % at 12.6 µM | actives 0.67% (n = 350,000);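 active = mean inhibition of at least 50% after viability correction, with every replicate also passing that limit; inconclusive = mean reaches 50% but only one of two replicates passes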;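 also: firefly luciferase signal divided by Alamar Blue viability fluorescence both relative to DMSO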
# F508del corr = F508del CFTR correction, initial screen, CFBE line, single point. CFBE cells, YFP halide quenching; stimulated with forskolin plus potentiator P3; % fluorescence drop versus neutral controls. activity (quench increase), % at 7.58 µM. actives 0.36% (n = 350,000). AID 720511, 2013;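 active = mean added fluorescence quench of at least 8% versus neutral control, with both replicates also reaching 8%; inconclusive = only one of the mean or replicate conditions met; inactive = mean below 8% and not both replicates reaching 8%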;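 also: cells transiently co-express mutant CFTR-F508del with the halide-sensitive YFP; corrector assay measuring rescue of mutant channel to the surface after 24 h compound exposure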
# FN deposit inh = inhibitors of fibronectin matrix deposition, primary screen, AH1F cells, Alexa488-fibronectin fluorescence, plate reader; actives 0.086% (n = 350,000); inhibition, % at 12.6 µM; AID 743247, 2014; AH1F fibroblasts, overnight;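 active = mean inhibition across replicates of 30% or more, regardless of how many single replicates reach that level; inconclusive = mean under 30% yet at least half of replicates reach 30%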;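 also: positive control wells lacked labelled fibronectin entirely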
#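 test system = AH1F fibroblasts assembling fluorescent fibronectin matrix | quantity = 10000 AH1F cells per well | buffer or medium = DMEM plus 2% serum, read in PBS | doses = single dose, pinned | incubation = 1 h cell attachment, overnight exposure to compound and label | detection = fluorescence at 485 nm excitation, 525 nm emission | read-out basis = inhibition from reduced deposited-fibronectin fluorescence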
# PGC1a acetyl inh = inhibitors of PGC1a acetylation signal, primary screen, cell-based, U2OS, AlphaScreen, inhibitor mode. AlphaScreen anti-acetyl-lysine; with virally co-expressed GCN5 acetyltransferase. actives 0.17% (n = 350,000). inhibition, % at 15.6 µM. AID 651687, 2012;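 active = every replicate shows inhibition of at least 40%; inconclusive = mean inhibition at least 40% but some replicate below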;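 also: 0% = neutral control wells and 100% = positive control wells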
# Env fusion inh = inhibitors of HIV-1 Env-driven cell-cell fusion, primary screen, HeLa-JRFL effector, CEM21 target cells, luciferase; inhibition, % at 12.3 µM; actives 1.1% (n = 360,000); AID 651610, 2012;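 active = mean replicate inhibition score of at least 50 and every replicate individually at or above 50; inconclusive = only one of the two criteria met; inactive = mean below 50 and not all replicates reaching 50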;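 also: 0% = plate neutral controls and 100% = maraviroc near 300 nM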
# * marks the source's active call; other numbers are inactive results; ? = inconclusive; . = not tested or not shown; [ ] = dose if it differs, or a comment. Shown are actives, neighbours in structure and some others; about 2.3% of the full set was active somewhere.
SMILES,PAX8 inh HTS,EWS-Fli inh,F508del corr,FN deposit inh,PGC1a acetyl inh,Env fusion inh
CCN(CC)C(=O)c1ccc(/C=C/c2c[nH]c3ccccc23)[n+](C)c1,-23.9,.,.,-17.0,.,-2.3
COc1ccc(C2CC(c3cccs3)=NN2C(=O)CCl)cc1OC (stereo not drawn),-3.2,58.1*,-2.9,-1.0,.,61.6*
CCOC(=O)c1ccc(N2CCCCC2)c(NS(=O)(=O)c2cccc(C(F)(F)F)c2)c1,-11.1,7.4,-0.1,1.2,-18.2,64.2*
O=C(Nc1ccc(F)cc1)Nc1ccc2c(c1)[C@H]1C[C@@H](CC(=O)N3CCCCC3)O[C@H](CO)[C@H]1O2,3.0,-1.0,0.4,-2.0,-3.0,83.1*[16.7 µM]
CC(=O)N1[C@@H]2Cn3c(ccc(C4=CCCC4)c3=O)[C@H]1[C@@H](C(=O)NC1CCCC1)[C@@H]2CO,.,-1.9,-0.2,.,-6.2,.
O=C1OCC2=C1C(c1ccc(F)cc1)c1cc3c(cc1N2)OCO3 (stereo not drawn),71.7*,66.6*,-2.0,-23.1,.,-91.6
COc1ccc(C/C(N)=N/OC(=O)Cc2ccc(OC)c(OC)c2)cc1,.,9.3,1.0,.,-6.7,.
COc1cccc(C(=O)N2C[C@H]3[C@@H](c4ccccc42)[C@H](CO)N3C(C)=O)c1,2.5,-2.2,-3.7,.,-0.2,.
CO[C@H]1CN(C)C(=O)c2ccc(NC(=O)C3CC3)cc2OC[C@H](C)N(CC2CCOCC2)C[C@@H]1C,.,-0.9,1.2,6.6,-2.5,.
COc1ccc(N/N=C(\C#N)C(N)=O)cc1,-7.8,-4.3,.,1.0,.,-31.1
O=C(C[C@H]1C=C[C@H](NS(=O)(=O)c2ccccc2)[C@@H](CO)O1)N1CCC(Cc2ccccc2)CC1,7.6,11.4,0.7,.,-8.3,.
COc1ccccc1C(=O)O/N=C(\N)c1ccccn1,7.5,-12.9,-4.9,0.9,7.0,-3.9
COc1ccc(S(=O)(=O)Nc2ccccc2C)cc1,31.5,.,.,8.1,.,-16.5
Cn1cnc(S(=O)(=O)N[C@@H]2CC[C@@H](CC(=O)NCC3CCCCC3)O[C@@H]2CO)c1,.,.,-0.1,-3.3,4.0,.
C[C@@H]1CN([C@H](C)CO)C(=O)c2cc(NC(=O)NC3CCCCC3)ccc2O[C@@H](C)CCCCO[C@@H]1CN(C)S(=O)(=O)c1ccc(F)cc1,12.4,8.4,-2.6,-3.1,-8.4,-5.8[16.7 µM]
Cc1occc1C(=O)N/N=C/c1c(O)ccc2ccccc12,22.3,-39.1,10.4*,8.2,.,-4.5
Cn1nccc1C(=O)N/N=C/c1c(O)ccc2ccccc12,51.4,-9.0,11.2*,12.9,.,65.8*
CNC[C@@H]1Oc2ncc(C#CC3(O)CCCC3)cc2C(=O)N([C@@H](C)CO)C[C@H]1C,-1.5,2.5,2.2,.,1.0,-13.7[16.7 µM]
Cc1ccc(-c2ccc([C@H]3[C@@H](CO)N4CCCCN(C(=O)Nc5cccc(F)c5)C[C@@H]34)cc2)cc1,11.3,19.8,3.8,.,8.7,.
CCn1c(-c2ccc(Cl)cc2)n[nH]c1=S,.,.,.,6.0,6.1,60.6*
FC(F)(F)c1cc(CCN2CCNC[C@@H]2CC2CCCCC2)cc(C(F)(F)F)c1,11.3,54.6*,4.3,-4.2,-28.5,85.4*
CC(C)[C@H](N)C(=O)N[C@H]1CCC2C3CC=C4C[C@@H](O)CC[C@]4(C)C3CC[C@@]21C (stereo partly drawn),29.1,53.2*,0.1,1.5,0.2,.
NC(c1csc(NC(=O)Nc2ccc(OC(F)(F)F)cc2)n1)C1CCCCC1 (stereo not drawn),24.8,54.9*,3.9,-9.0,4.0,-7.3
CCC(=O)N1[C@@H]2c3cccc(=O)n3C[C@@H]2[C@@H](CO)[C@@H]1C(=O)NC1CCCC1,.,-5.9,0.6,.,-6.5,.
Cc1ccc(S(=O)(=O)N[C@H]2C=C[C@@H](CC(=O)N3CCN(c4ccccc4)CC3)O[C@@H]2CO)cc1,5.9,5.0,1.8,3.7,0.3,19.1[16.7 µM]
